These results are taken from publication PMC7616937 (Chemical communications (Cambridge, England), 2019).

The nature of data set [1]: Kinetics of fibrillation by Thioflavin T. The format is physicochemical. Conditions: Fig. 3g. The procedure, abridged: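 Peptide fibrillation was tracked by Thioflavin T fluorescence, either with peptide alone or with lipid vesicles mimicking mammalian plasma membranes. The vesicles were made of 1,2-dioleoyl-sn-glycero-3-phosphocholine (DOPC), cholesterol and sphingomyelin.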

The nature of data set [2]: Kinetics of fiber formation by TEM imaging. The format is physicochemical. Conditions: Fig. 2a, b.
In another data set the test system is neuronal dysfunction. Conditions: observation from the literature, no reference printed at b17; compare b4, ref 7a; cited from earlier work.

Peptide text beside a SMILES is read from it.

`CC(=O)N[C@@H](CCCCN)C(=O)N[C@@H](CC(C)C)C(=O)N[C@H](C(=O)N[C@@H](Cc1ccccc1)C(=O)N[C@@H](Cc1ccccc1)C(=O)N[C@@H](C)C(=O)N[C@@H](CCC(=O)O)C(N)=O)C(C)C` [Aβ(16-22), Ac-KLVFFAE-NH2] (Ac-KLVFFAE-NH2): the “ThT fluorescence during kinetic measurement” value in data set [1] (peptide only, without lipid vesicles, followed for 96 hours) is on record as “dramatic increase in fluorescence”. Further, the “effect of addition of lipid vesicles on ThT fluorescence / fibrillation” value in data set [1] (with DOPC/Chol/Sph lipid vesicles) was “inhibition of the fibrillation process”. Further, the “time to mature fibers / completion of self-assembly” value in data set [2] is on record as “four to seven days”.
Aβ(1-42): full length Aβ peptide: the toxicity result with neuronal dysfunction is recorded as “high toxicity”.
